Assay outcomes: PubChem, several laboratories
A selection: hits, their analogues and other compounds. The true share with any hit is near 2.1%.
MEKK2 WT-MEK5: modulators of MEK5 binding to wildtype MEKK2, primary screen, biochemical, multiplex bead flow cytometry, Alexa488-MEK5 | Mitogen-activated protein kinase kinase kinase 2 (Homo sapiens), Q9Y2U5 | Alexa488-MEK5 binding to MEKK2 WT; actives lie on both sides | binding response (% of control), % at 10 µM | hit rate 1.1% among 290,000; in the data active means binding response below about 67% or above about 130%
GSK3beta inhib: human GSK3beta kinase inhibitors, primary screen, biochemical, cell-free homogeneous, HTS; Glycogen synthase kinase-3 beta (Homo sapiens), P49841; AID 2097, 2009; hit rate 0.038% among 300,000; GST-GSK3beta kinase, ADP-Glo luminescence, 60 min; stronger effect = lower value; activity score (negative = inhibition), % at 10 µM;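 active means more than half of replicate wells score below -50%, meaning over 50% inhibition versus plate controls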;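 further: 0% = median DMSO wells and -100% = median GW8510 positive control wells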
Target sequence (P49841 whole entry, looked up): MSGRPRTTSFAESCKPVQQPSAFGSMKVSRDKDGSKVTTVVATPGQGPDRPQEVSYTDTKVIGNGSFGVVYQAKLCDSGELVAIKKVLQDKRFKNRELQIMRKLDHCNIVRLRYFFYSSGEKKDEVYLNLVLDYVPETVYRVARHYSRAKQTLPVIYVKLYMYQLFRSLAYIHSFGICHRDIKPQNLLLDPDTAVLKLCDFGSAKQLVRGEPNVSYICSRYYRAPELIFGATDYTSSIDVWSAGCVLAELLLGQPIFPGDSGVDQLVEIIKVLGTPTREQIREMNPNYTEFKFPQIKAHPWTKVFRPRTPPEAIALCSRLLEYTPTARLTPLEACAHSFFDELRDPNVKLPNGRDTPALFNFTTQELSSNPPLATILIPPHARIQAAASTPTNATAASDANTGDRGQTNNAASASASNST
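Test system: GST-tagged human GSK3beta kinase, cell-free; evaluation: activity score scaled between in-plate DMSO and GW8510 controls; measured by: ADP-Glo luminescence; incubation: 60 min reaction, RT; benchmarks: DMSO and 20 µM GW8510; reagent: peptide substrate plus 25 µM ATP (final); medium: Tris/MgCl2 kinase buffer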
STK33 inh: inhibitors of purified STK33 kinase, primary screen, biochemical, ADP-Glo luminescence, homogeneous, cell-free; Serine/threonine-protein kinase 33 (Homo sapiens), Q9BYT3; MBP phosphorylation; inhibition, % at 10 µM; hit rate 0.073% among 320,000;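 active means inhibition at or above 25%, using the most active replicate where run in duplicate; inactive means inhibition below 25%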
MEKK3 PB1 HTS: modulators of MEKK3-MEK5 PB1 binding, primary screen, biochemical, wildtype MEKK3, multiplex bead flow cytometry, Alexa488-MEK5 | Mitogen-activated protein kinase kinase kinase 3 (Homo sapiens), Q99759 | bead-based flow cytometry, Alexa488-MEK5 binding to MEKK3; actives lie on both sides; 0 = blocked by unlabeled MEK5, 100 = vehicle | binding response (% of control), % at 10 µM | hit rate 1.4% among 290,000;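 active means binding response more than 3 SD above or below the average of its plate-row segment, actives on both sides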;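 further: Alexa488 bead fluorescence after subtracting the streptavidin-only scavenger bead signal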
MEKK2 mut-MEK5: MEK5 binding signal on mutant MEKK2 PB1, primary screen, biochemical, multiplex bead flow cytometry, Alexa488-MEK5 | Alexa488-MEK5 binding to MEKK2 mutant | percent response, % at 10 µM | hit rate 0.35% among 290,000 | AID 1530, 2009; in the data active means percent response above about 24%, passing the limit was not always enough
GSK3 alpha inh: blockers of GSK3A enzyme activity – biochemical, luminescence, cell-free homogeneous, HTS, primary screen | Glycogen synthase kinase-3 alpha (Homo sapiens), P49840 | GSK-3 alpha kinase, ADP-Glo luminescence, 60 min | inhibition, % at 10 µM | hit rate 0.1% among 320,000;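 active means more than half of replicates show inhibition above 20%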;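 further: GST-tagged GSK-3 alpha with peptide substrate and 25 µM ATP; 0% = DMSO neutral wells and 100% = GW8510 positive control wells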
MEKK2wt confirm: modulators of MEK5 binding to wildtype MEKK2, confirmation, biochemical, single concentration, multiplex bead flow cytometry; hit rate 2.4% among 5,900; Alexa488-MEK5 binding to MEKK2 WT; actives lie on both sides; AID 1892, 2009; binding response (% of control), % at 10 µM; shares compounds with MEKK3 PB1 HTS; in the data active means binding response below about 16% or above about 210%; inactive means in between
MEKK2mut confirm: mutant MEKK2 PB1-MEK5 binding signal retest – biochemical, single concentration, multiplex bead flow cytometry, confirmation; percent response, % at 10 µM; AID 1893, 2009; Alexa488-MEK5 binding to MEKK2 mutant; hit rate 2% among 5,900; shares compounds with MEKK3 PB1 HTS; in the data active means percent response mostly above about 71%, no sharp cut-off; inactive means mostly below about 38%;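 further: higher means compound restores mutant binding toward wildtype level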
MEKK3-MEK5 inh: MEKK3 wild-type PB1 binding to MEK5, inhibitors, confirmation, biochemical, bead multiplex flow cytometry, single concentration, wildtype; shares compounds with MEKK3 PB1 HTS; Alexa488-MEK5 binding to MEKK3; stronger effect = lower value; hit rate 1.8% among 5,900; binding response (% of control), % at 10 µM;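 active means binding response below 72% of control, or above a set upper limit, though filed actives all read lower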;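 further: 100% = DMSO only wells and 0% = binding blocked by excess unlabeled MEK5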
Starred values were filed as active, the others as inactive; . = no result given; [ ] = another dose, or the depositor's remark.

SMILES	MEKK2 WT-MEK5	GSK3beta inhib	STK33 inh	MEKK3 PB1 HTS	MEKK2 mut-MEK5	GSK3 alpha inh	MEKK2wt confirm	MEKK2mut confirm	MEKK3-MEK5 inh
COc1ccccc1N(CC(=O)NCC1CCCO1)C(=O)CNS(=O)(=O)c1ccc(Cl)cc1 (stereo not given)	122.0	2.5	0.7	128.0*	28.0	-5.0	100.0	0.0	98.0
CCOC(=O)Cc1csc(NC(=O)c2ccc(C)cc2)n1	100.0	2.5	-0.5	104.0	0.0	-0.4	.	.	.
CCCc1cc(=O)[nH]c2nnc(SCC(=O)Nc3cccc(NC(C)=O)c3)n12	.	1.7	.	.	.	.	.	.	.
N=c1n(CCN2CCCCC2)c2ccccc2n1CC(O)c1ccc(Cl)c(Cl)c1 (stereo not given)	142.0*	-14.6	2.3	110.0	14.0	9.1	153.0	18.0	103.0
CCCN(CCC)C(=O)C1CC(=O)OC12CCCCC2 (stereo not given)	87.0	0.6	0.7	97.0	-7.0	1.9	.	.	.
CCN(CC)c1ccc(C=Nc2ccccc2C)c(O)c1	104.0	1.9	0.8	140.0*	0.0	1.4	89.0	-6.0	98.0
Cc1cc(NC(=O)CSc2nnc(N)s2)c([N+](=O)[O-])cc1C	77.0	-0.1	1.0	65.0*[inhibitor]	-4.0	-1.2	97.0	-2.0	99.0
CCCCc1n[nH]c(=S)n1Cc1ccc(C)cc1	65.0	-2.1	0.0	48.0*[inhibitor]	-17.0	-4.9	104.0	2.0	106.0
CNc1c(N)c(=O)oc2ccccc12	90.0	-5.4	0.0	81.0	-11.0	0.2	.	.	.
O=S(=O)(NCc1ccc(C(F)(F)F)cc1)c1ccc(-n2cnnn2)cc1	94.0	-2.1	-1.1	99.0	-1.0	-0.3	.	.	.
O=C(Nc1ccc(-n2cccn2)cc1)C1CCN(Cc2ccccn2)CC1	104.0	-1.8	-0.2	101.0	4.0	-1.1	.	.	.
O=C(CCOc1ccccc1)Nc1cccc(S(=O)(=O)Nc2ccccc2Cl)c1	99.0	0.0	-0.2	151.0*	-2.0	0.3	103.0	-3.0	101.0
CCN(CCCNC(=O)CCn1c(=O)[nH]c2ccccc2c1=O)c1ccccc1	44.0*[inhibitor]	2.9	-3.3	34.0*[inhibitor]	-12.0	-2.8	106.0	5.0	102.0
CC1(c2ccccc2)CC(C)(C)N2C(=O)C3(C(C#N)=C(N)Oc4cc(O)ccc43)c3cccc1c32 (stereo not given)	88.0	-0.5	1.1	101.0	-4.0	-0.6	.	.	.
O=C(CSc1nc2ccccc2s1)Nc1ccc2c(c1)OCO2	104.0	1.9	0.4	158.0*	1.0	-0.6	99.0	-3.0	102.0
CCN(CC)CCCN(C(=O)c1ccc(F)cc1)c1nc(-c2ccc(OC)cc2)cs1	141.0*	4.9	1.5	113.0	24.0*	6.3	138.0	19.0	103.0
Cc1ccc(NC2c3ccccc3C(=O)N2c2cccnc2)cc1 (stereo not given)	109.0	1.8	-1.2	127.0	24.0	-0.3	.	.	.
O=c1cc(N2CCCC2)c2ccccc2o1	.	-6.6	2.0	1.0*[inhibitor]	-33.0	3.3	104.0	-3.0	103.0
O=C1c2ccccc2S(=O)(=O)c2cc(C(=O)N3CCC(C(=O)N4CCCCC4)CC3)ccc21	82.0	-3.7	-1.0	69.0	-8.0	1.5	.	.	.
COC(=O)CCC(=O)OC1(C)C(=O)C2=CN(Cc3ccc4c(c3)OCO4)C(c3ccc(OC)cc3)=CC2=C(Br)C1=O (stereo not given)	.	1.5	1.0	83.0	53.0*	-0.5	102.0	0.0	104.0
CCCc1cc(C(=O)Cc2ccccn2)c(O)cc1O	106.0	1.6	0.5	110.0	12.0	1.0	.	.	.
CCCN1C(=O)SC(CC(=O)Nc2ccc(Br)cc2)C1=O (stereo not given)	3.0*[inhibitor]	5.8	1.1	2.0*[inhibitor]	-24.0	5.4	100.0	-4.0	101.0
C#CCN1C(=O)C(O)(CC(=O)c2cccc(OC)c2)c2ccccc21 (stereo not given)	1.0*[inhibitor]	-1.9	-1.2	1.0*[inhibitor]	-18.0	1.8	108.0	6.0	103.0
Cc1ccc(S(=O)(=O)N2CCN(C(C)CC(=O)O)CC2)cc1 (stereo not given)	3.0*[inhibitor]	0.4	-1.1	3.0*[inhibitor]	2.0	-2.0	99.0	-1.0	101.0
CCn1c(SCC(=O)c2ccc(NC(C)=O)c(OC)c2)nnc1-c1ccc(NS(C)(=O)=O)cc1	102.0	-18.4	-0.1	105.0	-1.0	-0.9	.	.	.
SMILES	MEKK2 WT-MEK5	GSK3beta inhib	STK33 inh	MEKK3 PB1 HTS	MEKK2 mut-MEK5	GSK3 alpha inh	MEKK2wt confirm	MEKK2mut confirm	MEKK3-MEK5 inh
COc1ccc(S(=O)(=O)N2CCOCC2)cc1NC(=O)CSc1cccc[n+]1[O-]	98.0	0.6	-0.8	99.0	0.0	-4.4	.	.	.
COc1ccc(/C=C/c2c(-c3ccc(OC)cc3)oc3ccc(-c4ccc(OC)cc4)cc23)cc1	98.0	0.8	-1.4	102.0	-3.0	-2.7	.	.	.
CCOC(=O)N1CCN(c2ncnc3c2[nH]c2ccc(OC)cc23)CC1	105.0	-0.5	4.3	99.0	1.0	-0.5	.	.	.
CC(C)CC(=O)C(=O)O	.	.	-2.5	.	.	-2.8	.	.	.
Cc1ccc(C2N(c3ccc(Cl)cc3)C(=O)N3CCCN23)cc1 (stereo not given)	101.0	3.6	0.6	102.0	11.0	-1.9	.	.	.
Cc1cc2nc(SCCOC(=O)Nc3cccc(Cl)c3)nc(C)c2cc1C	111.0	-0.8	-1.0	153.0*	1.0	0.6	98.0	-3.0	102.0
COCCNC(=O)c1cn(C)c2ccccc2c1=O	74.0	3.7	-0.2	70.0*[inhibitor]	-14.0	-0.8	98.0	-8.0	96.0
COc1ccc(N2CCN(c3cc(C)c4cccc(C)c4n3)CC2)cc1	86.0	0.9	-0.5	67.0*[inhibitor]	-11.0	-1.2	98.0	-6.0	100.0
CCOc1ccc(CCNC(=O)COC(=O)c2ccc(C)c([N+](=O)[O-])c2)cc1OCC	102.0	1.0	-1.1	102.0	5.0	0.1	.	.	.
C(=C\c1ccc2ccccc2n1)/c1ccccc1	34.0*[inhibitor]	-4.3	-0.1	40.0*[inhibitor]	-12.0	1.0	100.0	-3.0	94.0
